Our source for the IC50 and inhibition values is ChEMBL document CHEMBL4680190, “Imidazo[2,1-b] [1,3,4]thiadiazoles with antiproliferative activity against primary and gemcitabine-resistant pancreatic cancer cells” (Eur J Med Chem, 2020).

Active and inactive are the calls of the source. No cut-off for these calls is given here.

Experiment [1] is described as follows: Antiproliferative activity against human SUIT-2 cells assessed as reduction in cell growth incubated for 72 hrs by SRB assay. The note with it: SUIT-2, 72 h. It is filed as functional, cell-based. Summed up: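 SUIT-2 cells seeded at 3 × 10³/well in triplicate and left 24 h at 37 °C. Cells were fixed with cold TCA, stained with 0.4% SRB in 1% acetic acid and dissolved in Tris pH 8.8. A490/A540 was read vs vehicle, corrected for day-0 OD. IC50 came from nonlinear curve fit; mean of three experiments.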
(In SRB staining, fixed cells bind dye roughly in proportion to their protein.)

A further experiment concerns CAPAN-1. Nature of the experiment: Antiproliferative activity against human Capan-1 cells assessed as reduction in cell growth incubated for 72 hrs by SRB assay. The note with it: CAPAN-1, 72 h. It is filed as functional, cell-based. In outline:
(§1)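 Cells were seeded in triplicate at 3×10³/well (Panc-1, Panc-1R, PDAC-3) or 5×10³/well (Capan-1) and preincubated 24 h at 37 °C. Fixation was cold TCA, staining 0.4% SRB, solubilisation Tris pH 8.8, read at 490/540 nm. Growth was taken versus vehicle, day-0 corrected, and IC50 fitted nonlinearly; three independent experiments, mean ± SEM.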

A further experiment has as its system PANC-1. Nature of the experiment: Antiproliferative activity against human Panc-1 cells assessed as reduction in cell growth incubated for 72 hrs by SRB assay. It is filed as functional, cell-based. The conditions noted are these: PANC-1, 72 h. In outline:
as §1

Experiment [2] has as its target Focal adhesion kinase 1 (Homo sapiens) (UniProt Q05397). Description: Inhibition of PTK2 in human SUIT-2 cells assessed as inhibition of PTK2 phosphorylation at Y397 residue at 5XIC50 incubated for 24 hrs by western blot analysis. It is filed as cell-based. On the technique in general: In western blotting, separated proteins are transferred to a membrane and probed.

The target is the same in experiment [3]. Description: Inhibition of PTK2 in human CAPAN-1 cells assessed as inhibition of PTK2 phosphorylation at Y397 residue at 5XIC50 incubated for 24 hrs by western blot analysis. It is filed as cell-based.
The target is the same in experiment [4]. Description: Inhibition of PTK2 in human Panc-1 cells assessed as inhibition of PTK2 phosphorylation at Y397 residue at 5XIC50 incubated for 24 hrs by western blot analysis. It is filed as cell-based.
A short description of experiment [5]: Antiproliferative activity against human PDAC-3 cells assessed as inhibition of cell growth incubated for 72 hrs by SRB assay. The note with it: PDAC-3, 72 h. It is filed as functional, cell-based. In outline: as §1
Experiment [6] is described as follows: Antiproliferative activity against gemicitabine-resistant human Panc-1R cells incubated for 72 hrs by SRB assay. It is filed as functional, cell-based. The note with it: PANC-1, 72 h. Summed up: as §1

What is called IC50 is the midpoint of a concentration-inhibition curve.

Sequence of Focal adhesion kinase 1 (Homo sapiens) (Q05397 2-1052 limits assumed): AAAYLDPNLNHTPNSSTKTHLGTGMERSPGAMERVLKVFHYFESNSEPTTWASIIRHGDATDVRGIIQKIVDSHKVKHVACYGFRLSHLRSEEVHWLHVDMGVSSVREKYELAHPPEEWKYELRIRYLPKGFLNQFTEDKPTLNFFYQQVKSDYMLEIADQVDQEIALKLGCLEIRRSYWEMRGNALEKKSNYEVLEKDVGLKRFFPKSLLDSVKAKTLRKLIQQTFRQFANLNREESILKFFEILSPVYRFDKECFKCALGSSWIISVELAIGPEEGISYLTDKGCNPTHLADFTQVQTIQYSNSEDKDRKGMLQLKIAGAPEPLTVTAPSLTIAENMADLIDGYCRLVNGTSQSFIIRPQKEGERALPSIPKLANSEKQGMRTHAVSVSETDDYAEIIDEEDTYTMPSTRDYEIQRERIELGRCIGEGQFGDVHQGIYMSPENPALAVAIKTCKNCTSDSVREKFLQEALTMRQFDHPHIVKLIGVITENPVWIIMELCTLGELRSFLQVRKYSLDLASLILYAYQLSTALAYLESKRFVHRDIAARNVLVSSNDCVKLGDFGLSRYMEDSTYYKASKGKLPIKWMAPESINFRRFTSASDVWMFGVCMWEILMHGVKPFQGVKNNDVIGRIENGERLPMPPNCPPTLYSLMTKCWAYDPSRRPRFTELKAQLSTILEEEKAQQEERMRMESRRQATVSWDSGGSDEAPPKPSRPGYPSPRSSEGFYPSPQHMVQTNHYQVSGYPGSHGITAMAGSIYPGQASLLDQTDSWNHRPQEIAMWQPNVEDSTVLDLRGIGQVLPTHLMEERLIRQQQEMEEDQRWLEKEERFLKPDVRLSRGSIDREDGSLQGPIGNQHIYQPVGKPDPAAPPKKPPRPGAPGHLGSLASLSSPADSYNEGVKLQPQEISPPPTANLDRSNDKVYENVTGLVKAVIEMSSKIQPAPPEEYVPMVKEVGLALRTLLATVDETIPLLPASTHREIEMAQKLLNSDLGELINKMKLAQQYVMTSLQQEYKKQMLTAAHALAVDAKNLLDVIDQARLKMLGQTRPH

For `COc1ccc(OC)c(-c2nc3sc(-c4cn(C)c5ccccc45)nn3c2C=O)c1`, the IC50 in experiment [1] was 12.5 µM; in the experiment with CAPAN-1, 5.73 µM; in the experiment on PANC-1, above 16 µM.
For `O=Cc1c(-c2ccccc2)nc2sc(-c3c[nH]c4ccccc34)nn12`, in that order: 9.56 µM, 10.5 µM and 12.4 µM.
For `COc1ccc(OC)c(-c2nc3sc(-c4c[nH]c5ccccc45)nn3c2C=O)c1`, in that order: 13 µM, above 16 µM and above 16 µM.
For `COc1ccc(OC)c(-c2nc3sc(-c4c[nH]c5ccc(Br)cc45)nn3c2C=O)c1`, the half-inhibitory concentration (IC50) in experiment [1] was determined as 8.7 µM; with CAPAN-1, 8.24 µM; with PANC-1, 10.6 µM.
With `COc1cccc(-c2nc3sc(-c4c[nH]c5ccccc45)nn3c2C=O)c1`, the IC50 in experiment [1] is 11.5 µM; in the experiment on CAPAN-1, above 16 µM; in the experiment on PANC-1, above 16 µM.
As for `c1ccc2c(-c3nn4cc(-c5ccsc5)nc4s3)c[nH]c2c1`, the inhibition entry in experiment [2], in experiment [3] and in experiment [4] was “Active” each time.
As for `O=c1[nH]cc(F)c(=O)[nH]1` [FLUOROURACIL], the IC50 in experiment [1] is 0.91 µM; in the experiment with CAPAN-1 it was 0.47 µM; in the experiment on PANC-1 it was 4.3 µM; in experiment [5], 0.56 µM; in experiment [6], 4.5 µM.
For `Nc1ccn([C@@H]2O[C@H](CO)[C@@H](O)C2(F)F)c(=O)n1` [GEMCITABINE], in that order: 0.01 µM, 0.02 µM, 0.15 µM, 0.03 µM and above 10 µM.
Regarding `Cn1cc(-c2nn3cc(-c4ccsc4)nc3s2)c2ccccc21`, the inhibition entry in experiment [2], in experiment [3] and in experiment [4] was “Active” throughout.
For `O=Cc1c(-c2ccc(F)cc2)nc2sc(-c3c[nH]c4ccccc34)nn12`, the half-maximal inhibitory concentration (IC50) in experiment [1] was found to be 7.93 µM; in the experiment on CAPAN-1, 8.83 µM; in the experiment with PANC-1 it was 10.5 µM.
